A short description of series [1]: Cytotoxicity against human MT4 cells by MTT assay. In kind it is cell-based. On the technique in general: Tetrazolium assays rely on reduction of a dye to a coloured formazan, in cell work by metabolically active cells.
The nature of series [2]: Cytotoxicity against human PBMC cells by MTT assay. In kind it is cell-based.
For series [3], the system named is Human immunodeficiency virus 1. Kind of series: Antiviral activity against X4 HIV1 NL4.3 infected in human PBMC assessed as inhibition of viral replication pre-incubated for 30 mins measured 5 days post infection by MTT assay. In kind it is functional, organism-based. Particulars: Human immunodeficiency virus 1, NL4.3. An outline of the steps:
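Human PBMC infected with HIV-1 NL4.3. IC₅₀ is the concentration inhibiting viral replication by 50%, averaged over two independent experiments. Cytotoxicity (CC₅₀, 50% loss of PBMC viability) evaluated in the same assay.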

The target in series [4] is T1, C-X-C chemokine receptor type 4 (Homo sapiens, UniProt P61073). In words: Inhibition of CXCL-12'AF647 binding to CXCR4 in human SUPT1 cells incubated for 15 mins by FACS. The class given is cell-based. In a few lines: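 SupT1 cells (high CXCR4) washed, then incubated 15 min at room temperature with compounds at varied concentrations in HBSS containing 20 mM HEPES and 0.2% BSA, pH 7.4. CXCL12-AF647 added at 25 ng/mL final for 30 min at room temperature. Cells washed, fixed in 1% paraformaldehyde, and read by flow cytometry on FL4.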
T1 sequence (P61073 whole entry): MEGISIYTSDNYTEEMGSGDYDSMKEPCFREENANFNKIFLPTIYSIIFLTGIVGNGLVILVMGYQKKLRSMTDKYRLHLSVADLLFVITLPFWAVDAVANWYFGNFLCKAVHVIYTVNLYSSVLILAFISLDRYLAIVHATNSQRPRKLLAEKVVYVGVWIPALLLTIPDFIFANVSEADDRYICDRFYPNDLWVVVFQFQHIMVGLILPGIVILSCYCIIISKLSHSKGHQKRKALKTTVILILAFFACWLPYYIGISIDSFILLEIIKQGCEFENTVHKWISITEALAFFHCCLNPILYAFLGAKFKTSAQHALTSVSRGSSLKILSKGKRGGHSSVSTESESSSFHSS

The target in series [5] is T1, C-X-C chemokine receptor type 4. Kind of series: Inhibition of anti-CXCR4 mAbs clone 1D9 binding to CXCR4 in human SUPT1 cells incubated for 30 mins by FACS.
Series [6] addresses T2, C-C chemokine receptor type 5 (Homo sapiens, UniProt P51681). In words: Antagonist activity against CCR5 expressed in U87.CD4.CCR5 cells assessed as inhibition of CCL3L1-induced calcium signaling incubated for 10 mins by FLIPR.
Series [7] deals with T2, C-C chemokine receptor type 5. In words: Antagonist activity against CCR5 expressed in U87.CD4.CCR5 cells assessed as inhibition of CCL3L1-induced calcium signaling incubated for 10 mins by FLIPR. In kind it is functional, cell-based. An outline of the steps: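 U87.CD4.CCR5 cells seeded at 2 × 10⁴/well on 0.2% gelatin the day before, loaded with 4 μM Fluo-3 AM for 45 min at 37 °C, washed, then preincubated with compounds at varied concentrations in assay buffer for 10 min at 37 °C. Stimulated with 10 ng/mL LD78β (CCL3L1); Ca²⁺ flux recorded by FLIPR.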

Series [8] has as its target T1, C-X-C chemokine receptor type 4. Kind of series: Inhibition of anti-CXCR4 mAbs clone 173 binding to CXCR4 in human SUPT1 cells incubated for 30 mins by FACS. (In general: In flow cytometry, cells or beads pass a laser one at a time.)
For series [9], the target named is T2, C-C chemokine receptor type 5. Kind of series: Agonist activity against CCR5 expressed in U87.CD4.CCR5 cells assessed as stimulation of calcium signaling incubated for 10 mins by FLIPR.
Series [10] relates to Human immunodeficiency virus 1. In words: Antiviral activity against X4 HIV1 NL4.3 infected in human MT4 cells assessed as inhibition of viral replication pre-incubated for 30 mins […]. The class given is functional, organism-based. Particulars: Human immunodeficiency virus 1, NL4.3, MT4.
The target in series [11] is T1, C-X-C chemokine receptor type 4. In words: Agonist activity against CXCR4 expressed in U87.CD.CXCR4 cells assessed as stimulation of calcium signaling incubated for 10 mins by FLIPR. The class given is functional, cell-based. An outline of the steps: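 U87.CD4 cells stably carrying CXCR4 or CCR5, trypsinized and seeded at 2 × 10⁴ cells/well on 0.2% gelatin the day before. Loaded with Fluo-3 AM (4 μM, 45 min, 37 °C), washed, then exposed to test agents alone at varied concentrations in assay buffer for 10 min at 37 °C. Cytosolic Ca²⁺ rise monitored over time by FLIPR to detect any agonist-triggered signal.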

The target is the same in series [12]. Kind of series: Inhibition of anti-CXCR4 mAbs clone 12G5 binding to CXCR4 in human SUPT1 cells incubated for 30 mins by FACS.
For series [13] the target is unchanged. In words: Antagonist activity against CXCR4 expressed in U87.CD.CXCR4 cells assessed as inhibition of CXCL12-induced calcium signaling incubated for 10 mins by FLIPR. In kind it is functional, cell-based. In a few lines:
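U87.CD4.CXCR4 cells seeded at 2 × 10⁴/well on 0.2% gelatin the day before, loaded with 4 μM Fluo-3 AM for 45 min at 37 °C, washed, then preincubated with compounds at varied concentrations in assay buffer for 10 min at 37 °C. Challenged with 25 ng/mL CXCL12; Ca²⁺ flux followed over time by FLIPR.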

What is called CC50 is the concentration at which the toxic effect on the cells reaches its halfway point. For orientation: IC50 means the midpoint of a concentration-inhibition curve.

Molecules are shown by their SMILES. Activity calls are given as the source filed them. No cut-off for these calls is given here.

T2 sequence (P51681 whole entry, looked up): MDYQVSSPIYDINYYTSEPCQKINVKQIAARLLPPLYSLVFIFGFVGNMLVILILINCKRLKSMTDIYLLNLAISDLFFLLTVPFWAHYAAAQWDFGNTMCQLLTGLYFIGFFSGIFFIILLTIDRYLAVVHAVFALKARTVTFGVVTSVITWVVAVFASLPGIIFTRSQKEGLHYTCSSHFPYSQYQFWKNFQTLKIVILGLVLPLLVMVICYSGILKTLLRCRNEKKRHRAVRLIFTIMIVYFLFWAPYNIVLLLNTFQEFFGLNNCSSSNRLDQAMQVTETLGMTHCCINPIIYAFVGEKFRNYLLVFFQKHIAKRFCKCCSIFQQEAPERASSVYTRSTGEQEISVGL

As to `c1cc(CN2CCCNCCNCCCNCC2)ccc1CN1CCCNCCNCCCNCC1` [PLERIXAFOR], the CC50 in [1] and in series [2] was more than 10 µg/mL in each case.
In the case of `CC[n+]1ccc(-c2cc[n+](Cc3cc(C[n+]4ccc(-c5cc[n+](CC)cc5)cc4)cc(-[n+]4ccc(-c5cc[n+](-c6cc(C[n+]7ccc(-c8cc[n+](CC)cc8)cc7)cc(C[n+]7ccc(-c8cc[n+](CC)cc8)cc7)c6)cc5)cc4)c3)cc2)cc1.F[P-](F)(F)(F)(F)F.F[P-](F)(F)(F)(F)F.F[P-](F)(F)(F)(F)F.F[P-](F)(F)(F)(F)F.F[P-](F)(F)(F)(F)F.F[P-](F)(F)(F)(F)F.F[P-](F)(F)(F)(F)F.F[P-](F)(F)(F)(F)F.F[P-](F)(F)(F)(F)F.F[P-](F)(F)(F)(F)F`, the IC50 in [3] was 5.6 µg/mL; in series [4] it was 5800 nM; in [5], 3360 nM; in series [7], more than 39200 nM; in series [8], 544 nM; in series [10], 1.1 µg/mL. Besides, the half-inhibitory concentration (IC50) in series [12] was 768 nM; in series [13] it was 24000 nM. The inhibition entry in [5], in series [6], in [8], in [12] and in series [13] was “Dose-dependent effect” in each case. In addition, the result in series [9] and in [11] was inactive. Further, the CC50 in series [1] and in [2] was more than 100 µg/mL throughout.
Regarding `Cc1cn(CCC[n+]2ccc(-c3cc[n+](Cc4cc(C[n+]5ccc(-c6cc[n+](CCCn7cc(C)c(=O)[nH]c7=O)cc6)cc5)cc(C[n+]5ccc(-c6cc[n+](Cc7cc(C[n+]8ccc(-c9cc[n+](Cc%10cc(C[n+]%11ccc(-c%12cc[n+](CCCn%13cc(C)c(=O)[nH]c%13=O)cc%12)cc%11)cc(C[n+]%11ccc(-c%12cc[n+](CCCn%13cc(C)c(=O)[nH]c%13=O)cc%12)cc%11)c%10)cc9)cc8)cc(C[n+]8ccc(-c9cc[n+](Cc%10cc(C[n+]%11ccc(-c%12cc[n+](CCCn%13cc(C)c(=O)[nH]c%13=O)cc%12)cc%11)cc(C[n+]%11ccc(-c%12cc[n+](CCCn%13cc(C)c(=O)[nH]c%13=O)cc%12)cc%11)c%10)cc9)cc8)c7)cc6)cc5)c4)cc3)cc2)c(=O)[nH]c1=O.F[P-](F)(F)(F)(F)F.F[P-](F)(F)(F)(F)F.F[P-](F)(F)(F)(F)F.F[P-](F)(F)(F)(F)F.F[P-](F)(F)(F)(F)F.F[P-](F)(F)(F)(F)F.F[P-](F)(F)(F)(F)F.F[P-](F)(F)(F)(F)F.F[P-](F)(F)(F)(F)F.F[P-](F)(F)(F)(F)F.F[P-](F)(F)(F)(F)F.F[P-](F)(F)(F)(F)F.F[P-](F)(F)(F)(F)F.F[P-](F)(F)(F)(F)F.F[P-](F)(F)(F)(F)F.F[P-](F)(F)(F)(F)F.F[P-](F)(F)(F)(F)F.F[P-](F)(F)(F)(F)F`, the IC50 is 0.89 µg/mL in series [3]; 231 nM in series [4]; 516 nM in series [5]; 1870 nM in series [7]; 403 nM in series [8]; 1.8 µg/mL in series [10]. For the same molecule, the 50% inhibitory concentration (IC50) in series [12] is 352 nM; in series [13] it was 279 nM. In addition, the half-maximal cytotoxic concentration (CC50) was found to be 10 µg/mL in series [1] and 20 µg/mL in series [2].
For the molecule `Cc1cn(CCC[n+]2ccc(-c3cc[n+](Cc4cc(C[n+]5ccc(-c6cc[n+](CCCn7cc(C)c(=O)[nH]c7=O)cc6)cc5)cc(C[n+]5ccc(-c6cc[n+](Cc7cc(C[n+]8ccc(-c9cc[n+](Cc%10cc(C[n+]%11ccc(-c%12cc[n+](CCCn%13cc(C)c(=O)[nH]c%13=O)cc%12)cc%11)cc(C[n+]%11ccc(-c%12cc[n+](CCCn%13cc(C)c(=O)[nH]c%13=O)cc%12)cc%11)c%10)cc9)cc8)cc(-[n+]8ccc(-c9cc[n+](-c%10cc(C[n+]%11ccc(-c%12cc[n+](Cc%13cc(C[n+]%14ccc(-c%15cc[n+](CCCn%16cc(C)c(=O)[nH]c%16=O)cc%15)cc%14)cc(C[n+]%14ccc(-c%15cc[n+](CCCn%16cc(C)c(=O)[nH]c%16=O)cc%15)cc%14)c%13)cc%12)cc%11)cc(C[n+]%11ccc(-c%12cc[n+](Cc%13cc(C[n+]%14ccc(-c%15cc[n+](CCCn%16cc(C)c(=O)[nH]c%16=O)cc%15)cc%14)cc(C[n+]%14ccc(-c%15cc[n+](CCCn%16cc(C)c(=O)[nH]c%16=O)cc%15)cc%14)c%13)cc%12)cc%11)c%10)cc9)cc8)c7)cc6)cc5)c4)cc3)cc2)c(=O)[nH]c1=O.F[P-](F)(F)(F)(F)F.F[P-](F)(F)(F)(F)F.F[P-](F)(F)(F)(F)F.F[P-](F)(F)(F)(F)F.F[P-](F)(F)(F)(F)F.F[P-](F)(F)(F)(F)F.F[P-](F)(F)(F)(F)F.F[P-](F)(F)(F)(F)F.F[P-](F)(F)(F)(F)F.F[P-](F)(F)(F)(F)F.F[P-](F)(F)(F)(F)F.F[P-](F)(F)(F)(F)F.F[P-](F)(F)(F)(F)F.F[P-](F)(F)(F)(F)F.F[P-](F)(F)(F)(F)F.F[P-](F)(F)(F)(F)F.F[P-](F)(F)(F)(F)F.F[P-](F)(F)(F)(F)F.F[P-](F)(F)(F)(F)F.F[P-](F)(F)(F)(F)F.F[P-](F)(F)(F)(F)F.F[P-](F)(F)(F)(F)F.F[P-](F)(F)(F)(F)F.F[P-](F)(F)(F)(F)F.F[P-](F)(F)(F)(F)F.F[P-](F)(F)(F)(F)F`, the half-maximal inhibitory concentration (IC50) in series [3] was 0.41 µg/mL; in series [4], 207 nM; in series [5], 326 nM; in series [7], 3660 nM; in [8] it was 210 nM; in series [10], 1.5 µg/mL. Moreover, the figures for the IC50 in series [12] and in series [13] were 236 nM and 273 nM, respectively. Also, the CC50 came out at 19 µg/mL in series [1] and 20 µg/mL in series [2].
Take `CCc1cc[n+](-c2cc[n+](Cc3cc(C[n+]4ccc(-c5cc[n+](CC)cc5)cc4)cc(C[n+]4ccc(-c5cc[n+](Cc6cc(C[n+]7ccc(-c8cc[n+](Cc9cc(C[n+]%10ccc(-c%11cc[n+](CC)cc%11)cc%10)cc(C[n+]%10ccc(-c%11cc[n+](CC)cc%11)cc%10)c9)cc8)cc7)cc(-[n+]7ccc(-c8cc[n+](-c9cc(C[n+]%10ccc(-c%11cc[n+](Cc%12cc(C[n+]%13ccc(-c%14cc[n+](CC)cc%14)cc%13)cc(C[n+]%13ccc(-c%14cc[n+](CC)cc%14)cc%13)c%12)cc%11)cc%10)cc(C[n+]%10ccc(-c%11cc[n+](Cc%12cc(C[n+]%13ccc(-c%14cc[n+](CC)cc%14)cc%13)cc(C[n+]%13ccc(-c%14cc[n+](CC)cc%14)cc%13)c%12)cc%11)cc%10)c9)cc8)cc7)c6)cc5)cc4)c3)cc2)cc1.F[P-](F)(F)(F)(F)F.F[P-](F)(F)(F)(F)F.F[P-](F)(F)(F)(F)F.F[P-](F)(F)(F)(F)F.F[P-](F)(F)(F)(F)F.F[P-](F)(F)(F)(F)F.F[P-](F)(F)(F)(F)F.F[P-](F)(F)(F)(F)F.F[P-](F)(F)(F)(F)F.F[P-](F)(F)(F)(F)F.F[P-](F)(F)(F)(F)F.F[P-](F)(F)(F)(F)F.F[P-](F)(F)(F)(F)F.F[P-](F)(F)(F)(F)F.F[P-](F)(F)(F)(F)F.F[P-](F)(F)(F)(F)F.F[P-](F)(F)(F)(F)F.F[P-](F)(F)(F)(F)F.F[P-](F)(F)(F)(F)F.F[P-](F)(F)(F)(F)F.F[P-](F)(F)(F)(F)F.F[P-](F)(F)(F)(F)F.F[P-](F)(F)(F)(F)F.F[P-](F)(F)(F)(F)F.F[P-](F)(F)(F)(F)F.F[P-](F)(F)(F)(F)F`: the IC50 in series [3] was 0.12 µg/mL; in series [4], 285 nM; in series [5] it was 446 nM; in [7] it was 12100 nM; in [8], 203 nM; in series [10], 0.9 µg/mL. The IC50 is 344 nM in series [12] and 538 nM in series [13]. Besides, the CC50 in series [1] was determined as 34 µg/mL; in series [2], 100 µg/mL.

Values taken from ChEMBL document CHEMBL2177043, “HIV-1 X4 activities of polycationic "viologen" based dendrimers by interaction with the chemokine receptor CXCR4: study of structure-activity relationship” (J Med Chem, 2012).
